Source: ChEMBL document CHEMBL3259528, “Exploring 5-nitrofuran derivatives against nosocomial pathogens: synthesis, antimicrobial activity and chemometric analysis” (2014)
Values after ≈ are worked out from the molar mass of the structure shown. Active and inactive are the calls of the source. No cut-off for these calls is given here.

Key:
[1] = tested on: Staphylococcus aureus; experiment: Antimicrobial activity against Staphylococcus aureus ATCC 29213 after 18 hrs by modified broth microdilution method; type: functional
Summary of the method: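 PGI90, the concentration giving 90% growth inhibition, fitted with an exponential growth curve from at least seven concentrations of the MIC assay. Inhibition % = [(Ac − Ap)/Ac] × 100 from A620 of drug-free control versus drug-treated culture. Checked by a modified broth microdilution (Phase 2).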

[2] = tested on: Candida albicans; experiment: Antimicrobial activity against Candida albicans ATCC 537Y after 48 hrs by two-fold broth microdilution method; type: functional
Summary of the method: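 Two-fold serial dilutions in RPMI 1640 per CLSI M27-A2. Stocks in DMSO/RPMI 1:20 v/v. Test range 1.0–64 µM. Inoculum set to 0.5 McFarland, then diluted in saline and RPMI 1640. Plates held at 35 °C for 48 h. MIC is the lowest concentration giving prominent growth reduction. Run in triplicate.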

[3] = tested on: Serratia marcescens; experiment: Antimicrobial activity against Serratia marcescens ATCC 14576 at 128 uM after 24 to 48 hrs by two-fold broth microdilution method; type: functional, organism-based
Summary of the method: (§1)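 Antibacterial microdilution in CAMH, inoculum 0.5 McFarland diluted in saline/CAMH, 35 °C for 18 h, with further reads at 24 and 48 h. Activity is scored at the maximum tested concentration, 128 µM. Triplicate.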

[4] = tested on: Staphylococcus aureus; experiment: Antimicrobial activity against Staphylococcus aureus ATCC 29213 after 24 to 48 hrs by two-fold broth microdilution method; type: functional
[5] = tested on: Escherichia coli; experiment: Antimicrobial activity against Escherichia coli ATCC 25922 after 24 to 48 hrs by two-fold broth microdilution method; type: functional
[6] = tested on: Enterobacter cloacae; experiment: Antimicrobial activity against Enterobacter cloacae ATCC 23355 at 128 uM after 24 to 48 hrs by two-fold broth microdilution method; type: functional, organism-based; summary of the method: as §1
[7] = tested on: Klebsiella pneumoniae; experiment: Antimicrobial activity against Klebsiella pneumoniae ATCC 700603 at 128 uM after 24 to 48 hrs by two-fold broth microdilution method; type: functional, organism-based; summary of the method: as §1
[8] = tested on: Enterococcus faecalis; experiment: Antimicrobial activity against Enterococcus faecalis ATCC 29212 after 24 to 48 hrs by two-fold broth microdilution method; type: functional
[9] = tested on: Candida albicans; experiment: Antimicrobial activity against Candida albicans ATCC 537Y at 64 uM after 48 hrs by two-fold broth microdilution method; type: functional, organism-based
Summary of the method: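 Single top concentration of the antifungal microdilution: RPMI 1640, inoculum 0.5 McFarland diluted in saline/RPMI, 35 °C for 48 h. Activity is judged at the highest tested level, 64 µM. Run in triplicate.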

[10] = tested on: Escherichia coli; experiment: Antimicrobial activity against Escherichia coli ATCC 25922 at 128 uM after 24 to 48 hrs by two-fold broth microdilution method; type: functional, organism-based; summary of the method: as §1

| Compound | log(1/MIC>90) [1] | MIC [2] [µM] | MIC90 [2] [µM] | Activity [3] | MIC [4] [µM] | MIC90 [4] [µM] | MIC [5] [µM] | MIC90 [5] [µM] | Activity [6] | Activity [7] | MIC [8] [µM] | MIC90 [8] [µM] | Activity [9] | Activity [10] |
| --- | --- | --- | --- | --- | --- | --- | --- | --- | --- | --- | --- | --- | --- | --- |
| O=C(N/N=C/c1ccc([N+](=O)[O-])o1)c1ccccc1 | 5.28 | 32 (≈ 8.3 µg/mL) | 60.3 (≈ 15.6 µg/mL) | inactive | 4 (≈ 1.04 µg/mL) | 5.27 (≈ 1.37 µg/mL) | 16 (≈ 4.15 µg/mL) | 30.4 (≈ 7.89 µg/mL) | inactive | inactive | 32 (≈ 8.3 µg/mL) | 58.8 (≈ 15.2 µg/mL) | – | – |
| COc1ccc(C2=NN(C(C)=O)C(c3ccc([N+](=O)[O-])o3)O2)cc1 (centres undefined) | 4.96 | – | – | inactive | 8 (≈ 2.65 µg/mL) | 10.9 (≈ 3.6 µg/mL) | – | – | inactive | inactive | – | – | inactive | inactive |
| O=C(N/N=C/c1ccc([N+](=O)[O-])o1)c1ccc(Cl)c(Cl)c1 | 5.5 | 16 (≈ 5.25 µg/mL) | 32.2 (≈ 10.6 µg/mL) | inactive | 4 (≈ 1.31 µg/mL) | 7.49 (≈ 2.46 µg/mL) | 64 (≈ 21 µg/mL) | 85 (≈ 27.9 µg/mL) | inactive | inactive | 32 (≈ 10.5 µg/mL) | 59.7 (≈ 19.6 µg/mL) | – | – |
| CCCCOc1ccc(C2=NN(C(C)=O)C(c3ccc([N+](=O)[O-])o3)O2)cc1 (centres undefined) | 4.77 | 32 (≈ 11.9 µg/mL) | 41 (≈ 15.3 µg/mL) | inactive | 16 (≈ 5.97 µg/mL) | 16.9 (≈ 6.3 µg/mL) | 64 (≈ 23.9 µg/mL) | 77.9 (≈ 29.1 µg/mL) | inactive | inactive | – | – | – | – |
| O=C(N/N=C/c1ccc([N+](=O)[O-])o1)c1ccc(C(F)(F)F)cc1 | 5.36 | 32 (≈ 10.5 µg/mL) | 47.8 (≈ 15.6 µg/mL) | inactive | 4 (≈ 1.31 µg/mL) | 4.34 (≈ 1.42 µg/mL) | 64 (≈ 20.9 µg/mL) | 92.2 (≈ 30.2 µg/mL) | inactive | inactive | 32 (≈ 10.5 µg/mL) | 60.9 (≈ 19.9 µg/mL) | – | – |
| Cc1ccc(C(=O)N/N=C/c2ccc([N+](=O)[O-])o2)cc1 | 4.97 | 32 (≈ 8.74 µg/mL) | 58.3 (≈ 15.9 µg/mL) | inactive | 8 (≈ 2.19 µg/mL) | 9.42 (≈ 2.57 µg/mL) | – | – | inactive | inactive | 8 (≈ 2.19 µg/mL) | 14.2 (≈ 3.87 µg/mL) | – | inactive |
| CC(=O)N1N=C(c2ccccc2)OC1c1ccc([N+](=O)[O-])o1 (centres undefined) | 5.05 | 8 (≈ 2.41 µg/mL) | 15.8 (≈ 4.77 µg/mL) | inactive | 4 (≈ 1.21 µg/mL) | 8.93 (≈ 2.69 µg/mL) | – | – | inactive | inactive | 32 (≈ 9.64 µg/mL) | 52.9 (≈ 15.9 µg/mL) | – | inactive |
| O=C(N/N=C/c1ccc([N+](=O)[O-])o1)c1ccc(Cl)cc1 | 5.26 | 32 (≈ 9.4 µg/mL) | 53 (≈ 15.6 µg/mL) | inactive | 4 (≈ 1.17 µg/mL) | 5.52 (≈ 1.62 µg/mL) | 64 (≈ 18.8 µg/mL) | 102 (≈ 30 µg/mL) | inactive | inactive | 32 (≈ 9.4 µg/mL) | 40.7 (≈ 12 µg/mL) | – | – |
| CCCc1ccc(C2=NN(C(C)=O)C(c3ccc([N+](=O)[O-])o3)O2)cc1 (centres undefined) | 4.81 | 32 (≈ 11 µg/mL) | 46 (≈ 15.8 µg/mL) | inactive | 8 (≈ 2.75 µg/mL) | 15.4 (≈ 5.28 µg/mL) | – | – | inactive | inactive | – | – | – | inactive |
| CCC(C)n1ncn(-c2ccc(N3CCN(c4ccc(OCC5COC(Cn6cncn6)(c6ccc(Cl)cc6Cl)O5)cc4)CC3)cc2)c1=O (centres undefined) [ITRACONAZOLE] | – | < 20 | – | – | – | – | – | – | – | – | – | – | – | – |
| CCc1ccc(C2=NN(C(C)=O)C(c3ccc([N+](=O)[O-])o3)O2)cc1 (centres undefined) | 4.99 | 32 (≈ 10.5 µg/mL) | 48.2 (≈ 15.9 µg/mL) | inactive | 8 (≈ 2.63 µg/mL) | 10.2 (≈ 3.34 µg/mL) | – | – | inactive | inactive | – | – | – | inactive |
| CC(=O)N1N=C(c2ccc(I)cc2)OC1c1ccc([N+](=O)[O-])o1 (centres undefined) | 5.13 | – | – | inactive | 4 (≈ 1.71 µg/mL) | 6.29 (≈ 2.69 µg/mL) | – | – | inactive | inactive | – | – | inactive | inactive |
| CCc1ccc(C(=O)N/N=C/c2ccc([N+](=O)[O-])o2)cc1 | 5.43 | 32 (≈ 9.19 µg/mL) | 54 (≈ 15.5 µg/mL) | inactive | 4 (≈ 1.15 µg/mL) | 3.68 (≈ 1.06 µg/mL) | 64 (≈ 18.4 µg/mL) | 110 (≈ 31.7 µg/mL) | inactive | inactive | 64 (≈ 18.4 µg/mL) | 69.1 (≈ 19.9 µg/mL) | – | – |
| CC(=O)N1N=C(c2ccc(C)cc2)OC1c1ccc([N+](=O)[O-])o1 (centres undefined) | 4.91 | 32 (≈ 10.1 µg/mL) | 49.9 (≈ 15.7 µg/mL) | inactive | 8 (≈ 2.52 µg/mL) | 12.2 (≈ 3.85 µg/mL) | – | – | inactive | inactive | – | – | – | inactive |
| CC(=O)N1N=C(c2ccc(F)cc2)OC1c1ccc([N+](=O)[O-])o1 (centres undefined) | 5.07 | 32 (≈ 10.2 µg/mL) | 43.1 (≈ 13.8 µg/mL) | inactive | 8 (≈ 2.55 µg/mL) | 8.43 (≈ 2.69 µg/mL) | 64 (≈ 20.4 µg/mL) | 91 (≈ 29.1 µg/mL) | inactive | inactive | 64 (≈ 20.4 µg/mL) | 97.3 (≈ 31.1 µg/mL) | – | – |
| COc1ccc(C(=O)N/N=C/c2ccc([N+](=O)[O-])o2)cc1 | 5.39 | 32 (≈ 9.26 µg/mL) | 54.6 (≈ 15.8 µg/mL) | inactive | 4 (≈ 1.16 µg/mL) | 4.11 (≈ 1.19 µg/mL) | 32 (≈ 9.26 µg/mL) | 84 (≈ 24.3 µg/mL) | inactive | inactive | 8 (≈ 2.31 µg/mL) | 14.6 (≈ 4.23 µg/mL) | – | – |
| O=C(N/N=C/c1ccc([N+](=O)[O-])o1)c1ccc(Cl)cc1Cl | 5.13 | 32 (≈ 10.5 µg/mL) | 48 (≈ 15.8 µg/mL) | inactive | 4 (≈ 1.31 µg/mL) | 4.83 (≈ 1.58 µg/mL) | 64 (≈ 21 µg/mL) | 87.7 (≈ 28.8 µg/mL) | inactive | inactive | 32 (≈ 10.5 µg/mL) | 58.7 (≈ 19.3 µg/mL) | – | – |
| Cc1cc(NS(=O)(=O)c2ccc(N)cc2)no1 [SULFAMETHOXAZOLE] | – | – | – | inactive | – | – | 16 (≈ 4.05 µg/mL) | – | – | – | – | – | – | – |
